{"data": "Measured values gathered from unrelated publications", "observed": "cell growth or viability", "note": "Protocols differ between the studies behind these lines."}
{"SMILES": "CC(=O)c1cccc(/N=N/c2cc(/C=C/C(=O)O)ccc2O)c1", "cell line": "A-375", "technique": "MTT", "IC50": "> 50 µM"}
{"SMILES": "Clc1ccc(-c2nc3ccccc3n2Cc2ccccc2)cc1", "cell line": "MDA-MB-231", "technique": "MTT", "IC50": "35 µM"}
{"SMILES": "COC(=O)CN=c1scc(-c2ccccc2)n1-c1ccc(OC)cc1", "cell line": "Panc 04.03", "technique": "MTT", "time": "72 h", "IC50": "75.2 µM"}
{"SMILES": "COc1cc(-c2ncn(/C=C\\C(=O)OC(C)C)n2)cc(C(F)(F)F)c1", "cell line": "Mono-Mac-1", "time": "72 h", "IC50": "0.474 µM"}
{"SMILES": "CCOc1cc(-c2nc3ccccc3[nH]2)ccc1O", "cell line": "MDA-MB-231", "technique": "MTT", "time": "48 h", "IC50": "48.3 µM"}
{"SMILES": "Nc1nc(Nc2ccc3c(c2)CC[C@@H](N2CCCC2)CC3)nn1-c1cc2c(nn1)-c1ccccc1CCC2", "cell line": "CMK", "technique": "trypan blue", "time": "72 h", "IC50": "2.24 µM"}
{"SMILES": "COc1cc(C)cc2oc(-c3ccc(C(F)(F)F)cc3)cc(=O)c12", "cell line": "HS27", "technique": "MTT", "time": "24 h", "IC50": "> 200 µM"}
{"SMILES": "C=CCn1c(-c2ccc([N+](=O)[O-])cc2)nc2ccc(C)cc21", "cell line": "MDA-MB-231", "technique": "MTT", "IC50": "> 100 µM"}
{"SMILES": "O=C(Nc1ccc2[nH]nc(-c3ccncc3)c2c1)[C@@H]1CCN(CC(=O)N2CCN(c3ccc(-c4ncccn4)cc3)CC2)C1", "cell line": "A-375", "technique": "resazurin", "time": "96 h", "IC50": "0.037 µM"}
{"SMILES": "Cc1ccc2nc(-c3ccncc3)[nH]c2c1", "cell line": "MDA-MB-231", "technique": "MTT", "time": "48 h", "IC50": "74.6 µM"}
{"SMILES": "O=C(O)/C=C/c1ccc(O)cc1", "cell line": "A-375", "technique": "MTT", "IC50": "> 50 µM"}
{"SMILES": "COC(=O)CN=c1scc(-c2ccccc2)n1-c1ccccc1OC", "cell line": "SiHa", "technique": "MTT", "time": "72 h", "IC50": "4.2 µM"}
{"SMILES": "CCOc1cc(OCC)cc(C(=O)O[C@@H]2CN3Cc4c(cc5c(c4OC)OCO5)[C@@]24C=C[C@H](OC)C[C@@H]34)c1", "cell line": "MRC5", "technique": "WST-1", "IC50": "> 10 µM"}
{"SMILES": "COc1ccc(C[C@H]2CO[C@H](c3ccc(OC)c(OC)c3)[C@H]2COC(=O)CC(C)C)cc1OC", "cell line": "rat VSMC", "technique": "resazurin", "time": "48 h", "IC50": "31 µM"}
{"SMILES": "COc1c2ccoc2c(OCC=C(C)C)c2oc(=O)ccc12", "cell line": "MRC5", "technique": "MTT", "time": "72 h", "IC50": "> 100 µM"}
{"SMILES": "COc1cc(C)c(-c2c(C)cc(OC)c3c(=O)cc(-c4ccc(C(F)(F)F)cc4)oc23)c2oc(-c3ccc(C(F)(F)F)cc3)cc(=O)c12", "cell line": "HS27", "technique": "MTT", "time": "24 h", "IC50": "> 200 µM"}
{"SMILES": "c1ccc(-c2ccccn2)nc1", "cell line": "BEL-7404", "technique": "MTT", "time": "48 h", "IC50": "> 50 µM"}
{"SMILES": "COc1cc(C)c(-c2c(C)cc(OC)c3c(=O)cc(-c4ccc(Br)cc4)oc23)c2oc(-c3ccc(Br)cc3)cc(=O)c12", "cell line": "HS27", "technique": "MTT", "time": "24 h", "IC50": "> 200 µM"}
{"SMILES": "C/C=C(/C)C(=O)OC[C@H]1[C@@H](Cc2ccc(F)cc2)CO[C@@H]1c1ccc(F)cc1", "cell line": "rat VSMC", "technique": "resazurin", "time": "48 h", "IC50": "4.7 µM"}
{"SMILES": "COC(=O)/C=C/C=C/c1ccc2c(c1)OCO2", "cell line": "MRC5", "technique": "SRB", "IC50": "250 µM"}
{"SMILES": "COc1cc(OC)c2c(=O)cc(-c3ccccc3Br)oc2c1", "cell line": "HS27", "technique": "MTT", "time": "24 h", "IC50": "> 200 µM"}
{"SMILES": "Cl.Oc1cccc2c1[nH]c1c(C3=CC4(O)CC/C=C\\CCCCN5CCC3C3(CC6/C=C\\CCCCN6C43)C5)nccc12 (single isomer, unassigned; (+))", "cell line": "LLC-PK11", "technique": "neutral red", "time": "48 h", "IC50": "1.85 µg/mL"}
{"SMILES": "Cc1ccc2nc(-c3ccc4c(c3)OCO4)[nH]c2c1", "cell line": "MDA-MB-231", "technique": "MTT", "time": "48 h", "IC50": "> 100 µM"}
{"SMILES": "C/C=C(/C)C(=O)OC[C@H]1[C@@H](Cc2ccc(C(F)(F)F)cc2)CO[C@@H]1c1ccccc1", "cell line": "rat VSMC", "technique": "resazurin", "time": "48 h", "IC50": "4.2 µM"}
{"SMILES": "Cc1ccc2nc(-c3cccc([N+](=O)[O-])c3)[nH]c2c1", "cell line": "MDA-MB-231", "technique": "MTT", "time": "48 h", "IC50": "> 100 µM"}
{"SMILES": "COC(=O)CN=c1scc(-c2ccccc2)n1-c1ccccc1[N+](=O)[O-]", "cell line": "SiHa", "technique": "MTT", "time": "72 h", "IC50": "6.78 µM"}
{"SMILES": "COc1cc2nccc(Oc3ccc(NC(=O)C4(C(=O)Nc5ccc(F)cc5)CC4)cc3)c2cc1OC", "cell line": "CMK", "technique": "trypan blue", "time": "72 h", "IC50": "> 5.91 µM"}
{"SMILES": "Cc1ccc2c(Br)cc(Br)c(O)c2n1", "cell line": "BEL-7404", "technique": "MTT", "time": "48 h", "IC50": "> 150 µM"}
{"SMILES": "COc1cc(C)c(-c2c(C)cc(OC)c3c(=O)cc(-c4ccccc4Br)oc23)c2oc(-c3ccccc3Br)cc(=O)c12", "cell line": "HS27", "technique": "MTT", "time": "24 h", "IC50": "> 200 µM"}
{"SMILES": "Cc1ccc2nc(-c3cccc(O)c3)[nH]c2c1", "cell line": "MDA-MB-231", "technique": "MTT", "time": "48 h", "IC50": "> 100 µM"}
{"SMILES": "COc1ccc(-c2cc(=O)c3c(OC)cc(C)cc3o2)cc1", "cell line": "HS27", "technique": "MTT", "time": "24 h", "IC50": "> 200 µM"}
{"SMILES": "COC(=O)CN=c1scc(-c2ccccc2)n1-c1ccc(C)cc1", "cell line": "Panc 04.03", "technique": "MTT", "time": "72 h", "IC50": "50.3 µM"}
{"SMILES": "CC(=O)c1ccc(/N=N/c2cc(/C=C/C(=O)O)ccc2O)cc1", "cell line": "A-375", "technique": "MTT", "IC50": "> 50 µM"}
{"SMILES": "Cc1ccc2c(Cl)cc(Cl)c(O)c2n1", "cell line": "BEL-7404", "technique": "MTT", "time": "48 h", "IC50": "> 100 µM"}
{"SMILES": "COc1ccc(-c2cc(=O)c3c(OC)cc(C)c(-c4c(C)cc(OC)c5c(=O)cc(-c6ccc(OC)cc6)oc45)c3o2)cc1", "cell line": "HS27", "technique": "MTT", "time": "24 h", "IC50": "> 200 µM"}
{"SMILES": "Oc1ccc(Nc2nc(-c3ccc(Cl)cc3)cs2)cc1", "cell line": "FF2441", "technique": "MTS", "time": "24 h", "IC50": "> 100 µM"}
{"SMILES": "COc1cc(C)cc2oc(-c3ccc(Br)cc3)cc(=O)c12", "cell line": "HS27", "technique": "MTT", "time": "24 h", "IC50": "> 200 µM"}
{"SMILES": "COC(=O)CN=c1scc(-c2ccccc2)n1-c1ccc(Cl)cc1", "cell line": "Panc 04.03", "technique": "MTT", "time": "72 h", "IC50": "52.1 µM"}
{"SMILES": "Oc1c(Br)cc(Br)c2cccnc12", "cell line": "BEL-7404", "technique": "MTT", "time": "48 h", "IC50": "68.1 µM"}
{"SMILES": "COC(=O)CN=c1scc(-c2ccccc2)n1-c1ccccc1", "cell line": "Panc 04.03", "technique": "MTT", "time": "72 h", "IC50": "> 100 µM"}
{"SMILES": "Cc1ccc2nc(-c3ccco3)[nH]c2c1", "cell line": "MDA-MB-231", "technique": "MTT", "time": "48 h", "IC50": "> 100 µM"}
